Where only a bound is given, the exact number is not on record here.

This note sets out measurements from ChEMBL document CHEMBL3217512, “Indole/triazole conjugates are selective inhibitors and inducers of bacterial biofilms” (Medchemcomm, 2013).

The subject of data set [1] is Staphylococcus aureus. Briefly: Inhibition of biofilm formation in Staphylococcus aureus 29213 at 150 uM after 24 hrs by crystal violet staining-based assay relative to control. The following applies: Staphylococcus aureus, 29213, 24 h. The class given is functional.
The subject of data set [2] is Acinetobacter baumannii. Briefly: Antimicrobial activity against Acinetobacter baumannii 19606 assessed as effect on planktonic growth at IC50 after 2 to 24 hrs by colony count method. Set-up: species or system ATCC 19606.
Data set [3] has as its system Staphylococcus aureus. Briefly: Inhibition of biofilm formation in methicillin-resistant Staphylococcus aureus BAA 44 at 150 uM after 24 hrs by crystal violet staining-based assay relative to control. The class given is functional. The following applies: BAA 44, 24 h. An outline of the steps:
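Static biofilm development in MRSA, read out by crystal violet staining against an untreated control. Initial screen at 150 μM. Inhibitors then went to dose-response, with IC50 taken as the concentration giving 50% inhibition of biofilm growth. Induction was judged at 50 μM: under 50% induction counted as "inducer", over 50% as "strong inducer".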

Data set [4] has as its system Escherichia coli. Briefly: Antimicrobial activity against Escherichia coli K-12 ER2718 assessed as effect on planktonic growth at IC50 after 2 to 24 hrs. The format is organism-based.
In data set [5] the test system is Staphylococcus aureus. The data set is described as follows: Antimicrobial activity against methicillin-resistant Staphylococcus aureus BAA 44 assessed as effect on planktonic growth at IC50 after 2 to 24 hrs by colony count method. The class given is organism-based. As to conditions: in vivo.
Data set [6] has as its system Escherichia coli. Briefly: Inhibition of biofilm formation in Escherichia coli K-12 ER2718 at 150 uM after 24 hrs by crystal violet staining-based assay relative to control. The class given is functional. As to conditions: K-12 ER2718, 24 h.
For data set [7], the system named is Escherichia coli. The data set is described as follows: Antimicrobial activity against Escherichia coli K-12 ER2718 assessed as effect on planktonic growth at IC50 after 2 to 24 hrs by colony count method. The class given is organism-based.
Data set [8] concerns Acinetobacter baumannii. The data set is described as follows: Inhibition of biofilm formation in Acinetobacter baumannii 19606 at 150 uM after 24 hrs by crystal violet staining-based assay relative to control. The class given is functional. As to conditions: ATCC 19606 = CIP 70.34 = JCM 6841, 24 h.
Data set [9] deals with Staphylococcus aureus. Briefly: Antimicrobial activity against Staphylococcus aureus 29213 assessed as effect on planktonic growth at IC50 after 2 to 24 hrs by colony count method. The class given is organism-based. The following applies: in vivo.
For data set [10], the system named is Staphylococcus aureus. Briefly: Antimicrobial activity against Staphylococcus aureus 29213 assessed as effect on planktonic growth at IC50 after 2 to 24 hrs. The class given is organism-based. As to conditions: in vivo.
For data set [11], the system named is Acinetobacter baumannii. Briefly: Antimicrobial activity against Acinetobacter baumannii 19606 assessed as effect on planktonic growth at IC50 after 2 to 24 hrs. The arrangement: species or system ATCC 19606.
Data set [12] relates to Staphylococcus aureus. The data set is described as follows: Antimicrobial activity against methicillin-resistant Staphylococcus aureus BAA 44 assessed as effect on planktonic growth at IC50 after 2 to 24 hrs. The format is organism-based. The following applies: in vivo.
For data set [13], the system named is Escherichia coli. The data set is described as follows: Antimicrobial activity against Escherichia coli K-12 ER2718 assessed as effect on planktonic growth at PC25 after 2 to 24 hrs by colony count method. The format is organism-based.
Data set [14] relates to Escherichia coli. The data set is described as follows: Antimicrobial activity against Escherichia coli K-12 ER2718 assessed as effect on planktonic growth at 50 uM after 2 to 24 hrs. The class given is organism-based. In a few lines: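 Growth curve analysis of planktonic bacteria with each biofilm inducer at 50 μM, used to assess toxicity.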
Data set [15] relates to Escherichia coli. Briefly: Antimicrobial activity against Escherichia coli K-12 ER2718 assessed as effect on planktonic growth at PC50 after 2 to 24 hrs by colony count method. The following applies: in vivo. The format is organism-based.
In data set [16] the test system is Escherichia coli. The data set is described as follows: Antimicrobial activity against Escherichia coli K-12 ER2718 assessed as effect on planktonic growth at PC25 after 2 to 24 hrs. The class given is organism-based.
Data set [17] has as its system Escherichia coli. Briefly: Induction of biofilm formation in Escherichia coli K-12 ER2718 at 50 uM after 24 hrs by crystal violet staining-based assay relative to control. The class given is functional. In a few lines:
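Static biofilm assay with compounds at 50 μM and crystal violet read-out, relative to an untreated control. Compounds increasing biofilm by less than 50% were called inducers, and by more than 50% strong inducers.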

For data set [18], the system named is Escherichia coli. The data set is described as follows: Antimicrobial activity against Escherichia coli K-12 ER2718 assessed as effect on planktonic growth at PC50 after 2 to 24 hrs. The format is organism-based.
The test system of data set [19] is Escherichia coli. Briefly: Antimicrobial activity against Escherichia coli K-12 ER2718 assessed as effect on planktonic growth at PC75 after 2 to 24 hrs. The format is organism-based. As to conditions: in vivo.
The test system of data set [20] is Escherichia coli. The data set is described as follows: Antimicrobial activity against Escherichia coli K-12 ER2718 assessed as effect on planktonic growth at PC75 after 2 to 24 hrs by colony count method. The following applies: in vivo. The format is organism-based.

Usually inhibition stands for the change of the read-out against control, counted positive when it falls. Regarding `O=C(NCCn1cc(Cc2c[nH]c3ccccc23)nn1)c1ccccc1`, the inhibition at 150 µM with Staphylococcus aureus [1] is 23%; in the data set on Staphylococcus aureus [3], below 5%; in the data set on Escherichia coli [6] it was below 5%; in the data set with Acinetobacter baumannii [8], below 5%. For the same molecule, the Activity result in the data set with Acinetobacter baumannii [2], in the data set with Escherichia coli [4], in the data set with Staphylococcus aureus [5], in the data set on Escherichia coli [7], in the data set on Staphylococcus aureus [9] and with Staphylococcus aureus [10] was “Non-toxic” in each case. For the same molecule, the Activity entry with Acinetobacter baumannii [11] and with Staphylococcus aureus [12] was “Non-toxic” in each case.
On to `CCCCCCNC(=O)Cn1cc(Cc2csc3ccccc23)nn1`, for which the inhibition at 150 µM with Staphylococcus aureus [1] was below 5%; in the data set on Staphylococcus aureus [3] it was below 5%; in the data set on Escherichia coli [6] it was below 5%; in the data set with Acinetobacter baumannii [8], 20%. The Activity entry in the data set on Acinetobacter baumannii [2], with Escherichia coli [4], in the data set on Staphylococcus aureus [5], in the data set with Escherichia coli [7], in the data set on Staphylococcus aureus [9] and in the data set on Staphylococcus aureus [10] was “Non-toxic” in each case. In addition, the Activity entry in the data set with Acinetobacter baumannii [11] and in the data set with Staphylococcus aureus [12] was “Non-toxic” in each case.
Turning to `CCCCCCc1ccc(C(=O)NCCn2cc(Cc3csc4ccccc34)nn2)cc1`, the inhibition at 150 µM in the data set on Staphylococcus aureus [1], in the data set on Staphylococcus aureus [3], in the data set with Escherichia coli [6] and in the data set with Acinetobacter baumannii [8] was below 5% throughout. The Activity result in the data set with Acinetobacter baumannii [2], with Escherichia coli [4], in the data set on Staphylococcus aureus [5], in the data set on Escherichia coli [7], in the data set on Staphylococcus aureus [9] and in the data set with Staphylococcus aureus [10] was “Non-toxic” each time. Also, the Activity result with Acinetobacter baumannii [11] and with Staphylococcus aureus [12] was “Non-toxic” throughout.
Take `CCCCCCc1ccc(C(=O)NCCn2cc(Cc3c(Br)[nH]c4ccccc34)nn2)cc1`: the inhibition at 150 µM is 40% in the data set on Staphylococcus aureus [1], 25% in the data set on Staphylococcus aureus [3] and 22% with Acinetobacter baumannii [8]. Further, the Activity result with Escherichia coli [13], with Acinetobacter baumannii [2], with Escherichia coli [14], with Escherichia coli [15], in the data set on Escherichia coli [4] and in the data set with Staphylococcus aureus [5] was “Non-toxic” each time. Also, the Activity entry with Escherichia coli [7] is “Non-toxic”; with Escherichia coli [16], “Non-toxic”; with Escherichia coli [17], below 50%; in the data set with Staphylococcus aureus [9], “Non-toxic”; with Staphylococcus aureus [10] it was “Non-toxic”; in the data set on Acinetobacter baumannii [11], “Non-toxic”. The Activity entry in the data set on Escherichia coli [18], in the data set with Escherichia coli [19], in the data set with Escherichia coli [20] and in the data set with Staphylococcus aureus [12] was “Non-toxic” in each case.
For the molecule `COc1ccc(CNC(=O)Cn2cc(Cc3csc4ccccc34)nn2)cc1`, the inhibition at 150 µM in the data set with Staphylococcus aureus [1] is below 5%; in the data set with Staphylococcus aureus [3], below 5%; in the data set on Escherichia coli [6], below 5%; in the data set on Acinetobacter baumannii [8] it was 20%. The Activity result in the data set with Acinetobacter baumannii [2], with Escherichia coli [4], in the data set on Staphylococcus aureus [5], with Escherichia coli [7], in the data set with Staphylococcus aureus [9] and with Staphylococcus aureus [10] was “Non-toxic” throughout. For the same molecule, the Activity entry in the data set with Acinetobacter baumannii [11] and in the data set on Staphylococcus aureus [12] was “Non-toxic” in each case.
With `O=C(Cn1cc(Cc2c[nH]c3ccccc23)nn1)Nc1ccccc1`, the inhibition at 150 µM with Staphylococcus aureus [1], with Staphylococcus aureus [3] and in the data set on Acinetobacter baumannii [8] was below 5% throughout. The Activity entry in the data set with Escherichia coli [13], in the data set with Acinetobacter baumannii [2], in the data set with Escherichia coli [14], with Escherichia coli [15], in the data set on Escherichia coli [4] and in the data set on Staphylococcus aureus [5] was “Non-toxic” in each case. In addition, the Activity entry in the data set on Escherichia coli [7] was “Non-toxic”; in the data set on Escherichia coli [16], “Non-toxic”; in the data set with Escherichia coli [17], below 50%; with Staphylococcus aureus [9] it was “Non-toxic”; in the data set on Staphylococcus aureus [10], “Non-toxic”; with Acinetobacter baumannii [11], “Non-toxic”. Moreover, the Activity entry with Escherichia coli [18], in the data set on Escherichia coli [19], with Escherichia coli [20] and in the data set on Staphylococcus aureus [12] was “Non-toxic” in each case.
For the molecule `O=C(NCCn1cc(Cc2csc3ccccc23)nn1)c1ccccc1`, the inhibition at 150 µM was below 5% in the data set with Staphylococcus aureus [1], below 5% with Staphylococcus aureus [3], 14% in the data set on Escherichia coli [6] and below 5% with Acinetobacter baumannii [8]. The Activity entry in the data set on Acinetobacter baumannii [2], with Escherichia coli [4], with Staphylococcus aureus [5], with Escherichia coli [7], in the data set on Staphylococcus aureus [9] and in the data set on Staphylococcus aureus [10] was “Non-toxic” each time. For the same molecule, the Activity result in the data set on Acinetobacter baumannii [11] and in the data set on Staphylococcus aureus [12] was “Non-toxic” in each case.
Take `COc1ccc(CNC(=O)Cn2cc(Cc3c[nH]c4ccccc34)nn2)cc1`: the inhibition at 150 µM was below 5% with Staphylococcus aureus [1], below 5% with Staphylococcus aureus [3], below 5% in the data set on Escherichia coli [6] and 20% with Acinetobacter baumannii [8]. Besides, the Activity result in the data set on Acinetobacter baumannii [2], with Escherichia coli [4], in the data set with Staphylococcus aureus [5], with Escherichia coli [7], with Staphylococcus aureus [9] and in the data set on Staphylococcus aureus [10] was “Non-toxic” each time. In addition, the Activity result in the data set with Acinetobacter baumannii [11] and in the data set on Staphylococcus aureus [12] was “Non-toxic” throughout.
Regarding `CCCCCCNC(=O)Cn1cc(Cc2c[nH]c3ccccc23)nn1`, the inhibition at 150 µM in the data set with Staphylococcus aureus [1] was below 5%; with Staphylococcus aureus [3] it was below 5%; with Acinetobacter baumannii [8], 25%. For the same molecule, the Activity entry in the data set with Escherichia coli [13], in the data set with Acinetobacter baumannii [2], with Escherichia coli [14], in the data set with Escherichia coli [15], with Escherichia coli [4] and in the data set on Staphylococcus aureus [5] was “Non-toxic” in each case. In addition, the Activity entry is “Non-toxic” in the data set on Escherichia coli [7]; “Non-toxic” with Escherichia coli [16]; below 50% with Escherichia coli [17]; “Non-toxic” in the data set on Staphylococcus aureus [9]; “Non-toxic” in the data set with Staphylococcus aureus [10]; “Non-toxic” with Acinetobacter baumannii [11]. In addition, the Activity result in the data set with Escherichia coli [18], in the data set on Escherichia coli [19], with Escherichia coli [20] and with Staphylococcus aureus [12] was “Non-toxic” in each case.
